Here are results for 3 compounds from ChEMBL document CHEMBL2057112, “Enamino-oxindole HIV protease inhibitors” (Bioorg Med Chem Lett, 2012).

Molecules are shown by their SMILES. pIC50, pKi: −log10 of the molar value.

The subject of assay [1] is Human immunodeficiency virus 1. Put plainly: Antiviral activity against Human immunodeficiency virus 1 HXB2 expressing protease M6 mutant infected in human MT4 cells after 5 days by MTT assay. It is filed as functional, organism-based. The note with it: Human immunodeficiency virus 1, HXB2, MT4, 120 h. Put shortly:
(§1)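 MT-4 cells (AIDS Research and Reference Reagent Program) exposed to 50% tissue culture infective doses (TCID₅₀) of virus with various concentrations of test compound for 5 days. MTT solution then added and absorbance measured. Mutant strains carry 10–17 resistance mutations with phenotypic resistance to marketed PIs; all include I84V except M7. IC₅₀ reported.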

Assay [2] has as its system Human immunodeficiency virus 1. The experiment in a line: Antiviral activity against Human immunodeficiency virus 1 HXB2 expressing protease M9 mutant infected in human MT4 cells after 5 days by MTT assay. Type of assay: functional, organism-based. As to conditions: Human immunodeficiency virus 1, HXB2, MT4, 120 h. Background: Formazan colour is commonly taken as a measure of viable cells.

Assay [3] is described as follows: Inhibition of wild type Human immunodeficiency virus protease expressed in Escherichia coli using ArgGlu(EDANS)SerGlnAsnTyrProIleValGlnLys(DABCYL)Arg as substrate preincubated with compound for 0.5 to 1 min measured by fluorometric analysis at pH 6.5.
A short description of assay [4]: Inhibition of Human immunodeficiency virus protease M10 mutant expressed in Escherichia coli using ArgGlu(EDANS)SerGlnAsnTyrProIleValGlnLys(DABCYL)Arg as substrate preincubated with compound for 0.5 to 1 min measured by fluorometric analysis at pH 6.5.
The subject of assay [5] is Human immunodeficiency virus 1. The experiment in a line: Antiviral activity against Human immunodeficiency virus 1 HXB2 expressing protease M4 mutant infected in human MT4 cells after 5 days by MTT assay. Type of assay: functional, organism-based. As to conditions: Human immunodeficiency virus 1, HXB2, MT4, 120 h. Put shortly:
as §1

For assay [6], the system named is Human immunodeficiency virus 1. Put plainly: Antiviral activity against Human immunodeficiency virus 1 HXB2 expressing protease M5 mutant infected in human MT4 cells after 5 days by MTT assay. It is filed as functional, organism-based. The note with it: Human immunodeficiency virus 1, HXB2, MT4, 120 h. Put shortly:
as §1

Assay [7] concerns Human immunodeficiency virus 1. Put plainly: Antiviral activity against Human immunodeficiency virus 1 HXB2 expressing protease M3 mutant infected in human MT4 cells after 5 days by MTT assay. The note with it: Human immunodeficiency virus 1, HXB2, MT4, 120 h. Type of assay: functional, organism-based. The method, boiled down: as §1
A short description of assay [8]: Inhibition of Human immunodeficiency virus protease M8 mutant expressed in Escherichia coli using ArgGlu(EDANS)SerGlnAsnTyrProIleValGlnLys(DABCYL)Arg as substrate preincubated with compound for 0.5 to 1 min measured by fluorometric analysis at pH 6.5.
Assay [9] has as its system Human immunodeficiency virus 1. Put plainly: Antiviral activity against Human immunodeficiency virus 1 HXB2 expressing protease M7 mutant infected in human MT4 cells after 5 days by MTT assay. It is filed as functional, organism-based. The note with it: Human immunodeficiency virus 1, HXB2, MT4, 120 h. Put shortly: as §1
The test system of assay [10] is Human immunodeficiency virus 1. Put plainly: Antiviral activity against Human immunodeficiency virus 1 HXB2 expressing wild type protease infected in human MT4 cells after 5 days by MTT assay. It is filed as functional, organism-based. As to conditions: Human immunodeficiency virus 1, HXB2, MT4, 120 h.
Assay [11] has as its system Human immunodeficiency virus 1. Put plainly: Antiviral activity against Human immunodeficiency virus 1 HXB2 expressing protease M10 mutant infected in human MT4 cells after 5 days by MTT assay. It is filed as functional, organism-based. The note with it: Human immunodeficiency virus 1, HXB2, MT4, 120 h.
For assay [12], the system named is Human immunodeficiency virus 1. Put plainly: Antiviral activity against Human immunodeficiency virus 1 HXB2 expressing protease M8 mutant infected in human MT4 cells after 5 days by MTT assay. It is filed as functional, organism-based. As to conditions: Human immunodeficiency virus 1, HXB2, MT4, 120 h.
Assay [13] is described as follows: Inhibition of Human immunodeficiency virus protease M9 mutant expressed in Escherichia coli using ArgGlu(EDANS)SerGlnAsnTyrProIleValGlnLys(DABCYL)Arg as substrate preincubated with compound for 0.5 to 1 min measured by fluorometric analysis at pH 6.5.

In the case of `CC(C)CN(C[C@@H](O)[C@H](Cc1ccccc1)NC(=O)O[C@H]1CO[C@H]2OCC[C@H]21)S(=O)(=O)c1ccc(N)cc1`, the pIC50 was 8.00 in assay [1]; 7.60 in [2]; 7.52 in assay [5]; 7.66 in [6]; 7.96 in assay [7]; 8.49 in [9]. The pIC50 in [10] was 8.52; in assay [11], 6.89; in assay [12], 7.80. For the same compound, the pKi in assay [3] was greater than 10.00; in assay [4], 9.00; in [8], 9.60; in assay [13], greater than 9.52.

Turning to `COC(=O)N[C@H](C(=O)N[C@@H](Cc1ccccc1)[C@@H](O)CN(Cc1ccc(-c2ccccn2)cc1)NC(=O)[C@@H](NC(=O)OC)C(C)(C)C)C(C)(C)C` [ATAZANAVIR], the pIC50 is 6.37 in assay [1]; 5.60 in [2]; 6.22 in assay [5]; 6.55 in assay [6]; 6.46 in [7]; 6.98 in assay [9]. For the same compound, the pIC50 is 8.46 in [10], 5.48 in assay [11] and 6.12 in assay [12]. Also, the pKi is greater than 10.00 in assay [3], 6.77 in assay [4], 8.55 in assay [8] and 7.08 in assay [13].

Take `CC(C)CN(C[C@@H](O)[C@H](Cc1ccccc1)NC(=O)O[C@H]1CO[C@H]2OCC[C@H]21)S(=O)(=O)c1ccc2c(c1)CCN2`: the pIC50 in assay [1] is 7.52; in assay [2] it was 6.72; in [5], 6.76; in assay [6], 6.92; in assay [7] it was 7.10; in [9], 8.12. The pIC50 is 8.41 in assay [10], 5.77 in assay [11] and 6.97 in assay [12]. In addition, the pKi in [3] is 9.92; in assay [4], 8.00; in assay [8], 9.20; in assay [13], 8.82.

The term pIC50 denotes the negative decadic logarithm of the IC50, by convention in mol/L. One may read the pKi as the Ki on a negative log10 scale, so that one unit is a factor of ten.
